Experimental data as given in paper PMC3059335 (Investigational New Drugs, 2010).

Key:
[1] = system: patients with solid tumors; test: toxicity monitoring of continuous infusion cilengitide; format: in vivo
[2] = human, cited from earlier work
[3] = system: αvβ3 and αvβ5-mediated cell adhesion; conditions: read-out: IC50, inhibition of αvβ3 and αvβ5-mediated cell adhesion; cited from earlier work
[4] = system: patients with solid tumors; test: tumor response, radiographic tumor assessment every 8 weeks; format: in vivo, human
Procedure, shortened: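 Patients received continuous IV infusion at fixed dose levels of 1, 2, 4, 8, 12, 18, 27 or 40 mg/hr, with the infusion bag replaced weekly; 4-week cycles without a break. Tumors assessed every 8 weeks (every two cycles). Patients with DLT continued at the next lower dose if toxicities had resolved to grade ≤1 and disease had not progressed.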

[5] = pharmacokinetics of continuous infusion cilengitide; format: in vivo, human
Procedure, shortened: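 Test compound given as fixed-dose continuous IV infusion (1–40 mg/hr) via venous access port, diluted in 0.9% NaCl or 5% dextrose; bag changed weekly. Heparinised blood (10 mL) taken day 1 pre-dose and 2 h post-start, then weekly for 4 weeks before and 2 h after bag change. Plasma frozen at −80°C, run in duplicate by HPLC-MS/MS. Steady-state concentration, Vss and clearance reported as mean and SD; Vd assumes 4-h half-life.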

[6] = system: patients with advanced solid tumours; conditions: phase I testing of doses up to 2400 mg/m^2 twice weekly; cited from earlier work

For `CC(C)[C@H]1C(=O)N[C@@H](CCCNC(=N)N)C(=O)NCC(=O)N[C@@H](CC(=O)O)C(=O)N[C@H](Cc2ccccc2)C(=O)N1C` [cilengitide], the “maximum tolerated dose (MTD)” value ([1]; continuous infusion, doses up to 40 mg/hr) was “not reached”, the treatment-related hypertension ([1]; in vivo) was “did not occur in any patients” and the maximum feasible dose ([1]; in vivo, iv) was 40 mg/h. For the same compound, the clearance ([2]; in vivo) was 34-66 mL/min/m^2, the plasma half-life ([2]; in vivo) was 3 to 5 h and the “metabolism, drug accumulation, or enterohepatic circulation” value ([2]; intermittent dosing) was “no evidence of metabolism, drug accumulation, or enterohepatic circulation”. For the same compound, the IC50 [3] was roughly 1000 nM, the objective responses ([4]; 17 of the 35 patients assessed at the end of cycle 2) was “No objective responses were observed” and the “relationship between dose level or steady state concentration (Css) and change in tumor size after two cycles” value ([4]; data not shown) was “no significant relationship”. The “median duration of stable disease” value ([4]; two patients, cycle = 4 weeks) was 3.5 cycles, the “cilengitide clearance, range calculated in our study” value ([5]; continuous infusion 1-40 mg/hr, range across dose levels) was 55 – 88 mL/min/m^2 and the “accumulation of cilengitide in the plasma over time” value ([5]; continuous infusion, weekly sampling in cycle 1) was “no evidence of accumulation”. The maximally tolerated dose [6] was “not reached”.
